Experimental data: ChEMBL document CHEMBL3351319, “Synthesis, biological evaluation and 3D-QSAR study of novel 4,5-dihydro-1H-pyrazole thiazole derivatives as BRAF(V⁶⁰⁰E) inhibitors” (Bioorg Med Chem, 2015)

Test system: MCF7
Assay: Antiproliferative activity against human MCF7 cells after 48 hrs by MTT assay
Type: functional, cell-based
Conditions: MCF7, 48 h
Method in brief: (§1)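 Cells grown to log phase in RPMI 1640 with 10% FBS, seeded at 2 × 10^4 cells/mL and left 24 h at 37 °C, 5% CO2. Compounds added at pre-set concentrations, sorafenib as positive control, 48 h exposure. MTT (2.5 mg/mL in PBS) added for 4 h, then SDS-isobutanol-HCl extraction overnight at 37 °C. OD read at 570 nm. Three replicate wells per concentration, each assay run at least three times.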

Row | Structure (SMILES) | IC50 [nM]
1 | COc1ccc(C2=NN(c3nc(-c4ccc(C(F)(F)F)cc4)cs3)C(c3cccs3)C2)cc1 (stereo unspecified) | 45700
2 | Fc1ccc(C2=NN(c3nc(-c4ccc(Br)cc4)cs3)C(c3cccs3)C2)cc1 (stereo unspecified) | 8280
3 | Cc1ccc(C2=NN(c3nc(-c4ccc(C(F)(F)F)cc4)cs3)C(c3cccs3)C2)cc1 (stereo unspecified) | 31500
4 | COc1ccc(C2=NN(c3nc(-c4ccccc4)cs3)C(c3cccs3)C2)cc1 (stereo unspecified) | 9010
5 | Clc1ccc(C2=NN(c3nc(-c4ccccc4)cs3)C(c3cccs3)C2)cc1 (stereo unspecified) | 190
6 | FC(F)(F)c1ccc(-c2csc(N3N=C(c4ccc(Br)cc4)CC3c3cccs3)n2)cc1 (stereo unspecified) | 7810
7 | Clc1ccc(C2=NN(c3nc(-c4ccc(Br)cc4)cs3)C(c3cccs3)C2)cc1 (stereo unspecified) | 14700
8 | FC(F)(F)c1ccc(-c2csc(N3N=C(c4ccc(Cl)cc4)CC3c3cccs3)n2)cc1 (stereo unspecified) | 160
9 | COc1ccc(C2=NN(c3nc(-c4ccc(OC)cc4)cs3)C(c3cccs3)C2)cc1 (stereo unspecified) | 16200
10 | COc1ccc(-c2csc(N3N=C(c4ccc(Cl)cc4)CC3c3cccs3)n2)cc1 (stereo unspecified) | 2480

Test system: WM 266-4
Assay: Induction of apoptosis in human WM266.4 cells assessed as early apoptotic cells at 3 uM after 48 hrs using annexin V-FITC/PI by flow cytometry (reference value: 5.79 %)
Type: functional
Conditions: not given

Row | Structure (SMILES) | Activity [%]
11 | FC(F)(F)c1ccc(-c2csc(N3N=C(c4ccc(Cl)cc4)CC3c3cccs3)n2)cc1 (stereo unspecified) | 47.19

Test system: MCF7
Assay: Induction of apoptosis in human MCF7 cells assessed as necrotic cells at 1 uM after 48 hrs using annexin V-FITC/PI by flow cytometry (reference value: 0.29 %)
Type: functional
Conditions: not given

Row | Structure (SMILES) | Activity [%]
12 | FC(F)(F)c1ccc(-c2csc(N3N=C(c4ccc(Cl)cc4)CC3c3cccs3)n2)cc1 (stereo unspecified) | 1.2

Test system: MCF7
Assay: Induction of apoptosis in human MCF7 cells assessed as viable cells at 3 uM after 48 hrs using annexin V-FITC/PI by flow cytometry (reference value: 91.07 %)
Type: functional
Conditions: MCF7, 48 h, read-out: Activity

Row | Structure (SMILES) | viability at 3 µM [%]
13 | FC(F)(F)c1ccc(-c2csc(N3N=C(c4ccc(Cl)cc4)CC3c3cccs3)n2)cc1 (stereo unspecified) | 19.8

Test system: not listed separately
Assay: Inhibition of full-length GST-tagged mouse BRAF V600E mutant using MEK1 as substrate preincubated for 1 hr
Conditions: not given
Method in brief: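 Mouse full-length GST-tagged BRAF V600E (7.5 ng) pre-incubated 1 h at room temperature with compound in assay dilution buffer. Reaction started by adding 200 ng His-tagged full-length human MEK1, 200 µM ATP (0.8 µCi hot ATP) and 30 mM MgCl2, then run 25 min at room temperature. Quenched with LDS buffer and heated 5 min at 70 °C. Products separated on 4-12% gel, which was dried and read on a phosphor screen. No-enzyme and no-inhibitor controls included, triplicate.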

Row | Structure (SMILES) | IC50 [nM]
14 | COc1ccc(C2=NN(c3nc(-c4ccc(C(F)(F)F)cc4)cs3)C(c3cccs3)C2)cc1 (stereo unspecified) | 10900
15 | Fc1ccc(C2=NN(c3nc(-c4ccc(Br)cc4)cs3)C(c3cccs3)C2)cc1 (stereo unspecified) | 1860
16 | Cc1ccc(C2=NN(c3nc(-c4ccc(C(F)(F)F)cc4)cs3)C(c3cccs3)C2)cc1 (stereo unspecified) | 6180
17 | COc1ccc(C2=NN(c3nc(-c4ccccc4)cs3)C(c3cccs3)C2)cc1 (stereo unspecified) | 1110
18 | Clc1ccc(C2=NN(c3nc(-c4ccccc4)cs3)C(c3cccs3)C2)cc1 (stereo unspecified) | 90
19 | FC(F)(F)c1ccc(-c2csc(N3N=C(c4ccc(Br)cc4)CC3c3cccs3)n2)cc1 (stereo unspecified) | 2090
20 | Clc1ccc(C2=NN(c3nc(-c4ccc(Br)cc4)cs3)C(c3cccs3)C2)cc1 (stereo unspecified) | 4780
21 | FC(F)(F)c1ccc(-c2csc(N3N=C(c4ccc(Cl)cc4)CC3c3cccs3)n2)cc1 (stereo unspecified) | 50
22 | COc1ccc(C2=NN(c3nc(-c4ccc(OC)cc4)cs3)C(c3cccs3)C2)cc1 (stereo unspecified) | 5230
23 | COc1ccc(-c2csc(N3N=C(c4ccc(Cl)cc4)CC3c3cccs3)n2)cc1 (stereo unspecified) | 190

Test system: MCF7
Assay: Induction of apoptosis in human MCF7 cells assessed as early apoptotic cells at 3 uM after 48 hrs using annexin V-FITC/PI by flow cytometry (reference value: 3.52 %)
Type: functional
Conditions: not given

Row | Structure (SMILES) | Activity [%]
24 | FC(F)(F)c1ccc(-c2csc(N3N=C(c4ccc(Cl)cc4)CC3c3cccs3)n2)cc1 (stereo unspecified) | 43.69

Test system: WM 266-4
Assay: Induction of apoptosis in human WM266.4 cells assessed as viable cells at 3 uM after 48 hrs using annexin V-FITC/PI by flow cytometry (reference value: 86.39 %)
Type: functional
Conditions: WM 266-4, 48 h, read-out: Activity

Row | Structure (SMILES) | viability at 3 µM [%]
25 | FC(F)(F)c1ccc(-c2csc(N3N=C(c4ccc(Cl)cc4)CC3c3cccs3)n2)cc1 (stereo unspecified) | 11

Test system: WM 266-4
Assay: Induction of apoptosis in human WM266.4 cells assessed as necrotic cells at 3 uM after 48 hrs using annexin V-FITC/PI by flow cytometry (reference value: 1.26 %)
Type: functional
Conditions: not given

Row | Structure (SMILES) | Activity [%]
26 | FC(F)(F)c1ccc(-c2csc(N3N=C(c4ccc(Cl)cc4)CC3c3cccs3)n2)cc1 (stereo unspecified) | 3.54

Test system: WM 266-4
Assay: Induction of apoptosis in human WM266.4 cells assessed as early apoptotic cells at 1 uM after 48 hrs using annexin V-FITC/PI by flow cytometry (reference value: 5.79 %)
Type: functional
Conditions: not given

Row | Structure (SMILES) | Activity [%]
27 | FC(F)(F)c1ccc(-c2csc(N3N=C(c4ccc(Cl)cc4)CC3c3cccs3)n2)cc1 (stereo unspecified) | 14.13

Test system: WM 266-4
Assay: Induction of apoptosis in human WM266.4 cells assessed as viable cells at 1 uM after 48 hrs using annexin V-FITC/PI by flow cytometry (reference value: 86.39 %)
Type: functional
Conditions: WM 266-4, 48 h, read-out: Activity

Row | Structure (SMILES) | viability at 1 µM [%]
28 | FC(F)(F)c1ccc(-c2csc(N3N=C(c4ccc(Cl)cc4)CC3c3cccs3)n2)cc1 (stereo unspecified) | 68.2

Test system: MCF7
Assay: Induction of apoptosis in human MCF7 cells assessed as viable cells at 1 uM after 48 hrs using annexin V-FITC/PI by flow cytometry (reference value: 91.07 %)
Type: functional
Conditions: MCF7, 48 h, read-out: Activity

Row | Structure (SMILES) | viability at 1 µM [%]
29 | FC(F)(F)c1ccc(-c2csc(N3N=C(c4ccc(Cl)cc4)CC3c3cccs3)n2)cc1 (stereo unspecified) | 32.4

Test system: WM 266-4
Assay: Induction of apoptosis in human WM266.4 cells assessed as late apoptotic cells at 1 uM after 48 hrs using annexin V-FITC/PI by flow cytometry (reference value: 6.56 %)
Type: functional
Conditions: not given

Row | Structure (SMILES) | Activity [%]
30 | FC(F)(F)c1ccc(-c2csc(N3N=C(c4ccc(Cl)cc4)CC3c3cccs3)n2)cc1 (stereo unspecified) | 17.54

Test system: MCF7
Assay: Induction of apoptosis in human MCF7 cells assessed as late apoptotic cells at 1 uM after 48 hrs using annexin V-FITC/PI by flow cytometry (reference value: 5.12 %)
Type: functional
Conditions: not given

Row | Structure (SMILES) | Activity [%]
31 | FC(F)(F)c1ccc(-c2csc(N3N=C(c4ccc(Cl)cc4)CC3c3cccs3)n2)cc1 (stereo unspecified) | 27.25

Test system: WM 266-4
Assay: Induction of apoptosis in human WM266.4 cells assessed as necrotic cells at 1 uM after 48 hrs using annexin V-FITC/PI by flow cytometry (reference value: 1.26 %)
Type: functional
Conditions: not given

Row | Structure (SMILES) | Activity [%]
32 | FC(F)(F)c1ccc(-c2csc(N3N=C(c4ccc(Cl)cc4)CC3c3cccs3)n2)cc1 (stereo unspecified) | 0.09

Test system: MCF7
Assay: Induction of apoptosis in human MCF7 cells assessed as necrotic cells at 3 uM after 48 hrs using annexin V-FITC/PI by flow cytometry (reference value: 0.29 %)
Type: functional
Conditions: not given

Row | Structure (SMILES) | Activity [%]
33 | FC(F)(F)c1ccc(-c2csc(N3N=C(c4ccc(Cl)cc4)CC3c3cccs3)n2)cc1 (stereo unspecified) | 3.54

Test system: WM 266-4
Assay: Induction of apoptosis in human WM266.4 cells assessed as late apoptotic cells at 3 uM after 48 hrs using annexin V-FITC/PI by flow cytometry (reference value: 6.56 %)
Type: functional
Conditions: not given

Row | Structure (SMILES) | Activity [%]
34 | FC(F)(F)c1ccc(-c2csc(N3N=C(c4ccc(Cl)cc4)CC3c3cccs3)n2)cc1 (stereo unspecified) | 38.25

Test system: MCF7
Assay: Induction of apoptosis in human MCF7 cells assessed as early apoptotic cells at 1 uM after 48 hrs using annexin V-FITC/PI by flow cytometry (reference value: 3.52 %)
Type: functional
Conditions: not given

Row | Structure (SMILES) | Activity [%]
35 | FC(F)(F)c1ccc(-c2csc(N3N=C(c4ccc(Cl)cc4)CC3c3cccs3)n2)cc1 (stereo unspecified) | 39.15

Test system: not listed separately
Assay: Antiproliferative activity against human WM266.4 cells after 48 hrs by MTT assay
Type: functional, cell-based
Conditions: WM 266-4, 48 h
Method in brief: as §1

Row | Structure (SMILES) | IC50 [nM]
36 | COc1ccc(C2=NN(c3nc(-c4ccc(C(F)(F)F)cc4)cs3)C(c3cccs3)C2)cc1 (stereo unspecified) | 8110
37 | Fc1ccc(C2=NN(c3nc(-c4ccc(Br)cc4)cs3)C(c3cccs3)C2)cc1 (stereo unspecified) | 220
38 | Cc1ccc(C2=NN(c3nc(-c4ccc(C(F)(F)F)cc4)cs3)C(c3cccs3)C2)cc1 (stereo unspecified) | 2110
39 | COc1ccc(C2=NN(c3nc(-c4ccccc4)cs3)C(c3cccs3)C2)cc1 (stereo unspecified) | 2120
40 | Clc1ccc(C2=NN(c3nc(-c4ccccc4)cs3)C(c3cccs3)C2)cc1 (stereo unspecified) | 2190
41 | FC(F)(F)c1ccc(-c2csc(N3N=C(c4ccc(Br)cc4)CC3c3cccs3)n2)cc1 (stereo unspecified) | 27400
42 | Clc1ccc(C2=NN(c3nc(-c4ccc(Br)cc4)cs3)C(c3cccs3)C2)cc1 (stereo unspecified) | 1450
43 | FC(F)(F)c1ccc(-c2csc(N3N=C(c4ccc(Cl)cc4)CC3c3cccs3)n2)cc1 (stereo unspecified) | 120
44 | COc1ccc(C2=NN(c3nc(-c4ccc(OC)cc4)cs3)C(c3cccs3)C2)cc1 (stereo unspecified) | 31600
45 | COc1ccc(-c2csc(N3N=C(c4ccc(Cl)cc4)CC3c3cccs3)n2)cc1 (stereo unspecified) | 1310

Test system: MCF7
Assay: Induction of apoptosis in human MCF7 cells assessed as late apoptotic cells at 3 uM after 48 hrs using annexin V-FITC/PI by flow cytometry (reference value: 5.12 %)
Type: functional
Conditions: not given

Row | Structure (SMILES) | Activity [%]
46 | FC(F)(F)c1ccc(-c2csc(N3N=C(c4ccc(Cl)cc4)CC3c3cccs3)n2)cc1 (stereo unspecified) | 33.01
